According to ChEMBL document CHEMBL1139312, “Synthesis and SAR of 6-chloro-4-fluoroalkylamino-2-heteroaryl-5-(substituted)phenylpyrimidines as anti-cancer agents” (Bioorg Med Chem, 2009):
Converted amounts (≈) assume the structure as drawn. Each block holds one molecule with its values, some of them ahead of it. The source made the active and inactive calls. The calls are words filed in the database; no cut-off is given here.

Experiments:
COLO 205 = assay: Antiproliferative activity against human COLO205 cells after 24 hrs by MTS assay; assay type: functional, cell-based
[1] = Induction of tubulin polymerization
[2] = Antiproliferative activity against human KBV1 cells after 3 days by SRB assay; assay type: functional, cell-based; conditions: KB-V1, 72 h
KB [3] = assay: Ratio of IC50 for human KB 8.5 cells to IC50 for human KB cells; assay type: functional
Outline: (§1)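 Resistance ratio: IC50 in KB 8.5 or KB V1 cells divided by IC50 in parental KB cells, each IC50 from 10-concentration duplicate dose–response curves; ratio near 1 means no resistance.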

[4] = Volume of distribution in rat; assay type: ADME, organism-based; conditions: in vivo
Outline: (§2)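 Rat pharmacokinetic parameters were derived by non-compartmental, model-independent analysis.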

KB [5] = assay: Antiproliferative activity against human KB cells after 3 days by SRB assay; assay type: functional, cell-based; conditions: 72 h
[6] = Ratio of IC50 for human KBV1 cells to IC50 for human KB cells; assay type: functional; outline: as §1
[7] = Metabolic stability in female nude mouse liver microsomes at 1 uM after 30 mins; assay type: ADME, Microsome
Outline: (§3)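 Liver microsomes (1 mg/mL) from each species and sex were incubated with compound for 30 min at 37 °C in the presence of NADPH. Read-out was metabolic half-life (t1/2).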

[8] = Metabolic stability in male cynomolgus monkey liver microsomes at 1 uM after 30 mins; assay type: ADME, Macaca fascicularis, Microsome; outline: as §3
[9] = Metabolic stability in female Sprague-Dawley rat liver microsomes at 1 uM after 30 mins; assay type: ADME, Microsome; outline: as §3
[10] = Clearance in rat; assay type: ADME, organism-based; conditions: in vivo; outline: as §2
[11] = Metabolic stability in male human liver microsomes at 1 uM after 30 mins; assay type: ADME, Microsome; outline: as §3
[12] = Aqueous solubility at pH 7.4 by shake flask method; assay type: physicochemical
[13] = Half life in rat; assay type: ADME, organism-based; conditions: in vivo; outline: as §2
[14] = Metabolic stability in male Sprague-Dawley rat liver microsomes at 1 uM after 30 mins; assay type: ADME, Microsome; outline: as §3
[15] = Antiproliferative activity against human KB 8.5 cells after 3 days by SRB assay; assay type: functional, cell-based; conditions: 72 h
[16] = Metabolic stability in male Beagle dog liver microsomes at 1 uM after 30 mins; assay type: ADME, Canis lupus familiaris, Microsome; outline: as §3
[17] = Bioavailability in rat; assay type: ADME, organism-based; conditions: in vivo; outline: as §2
LOX = assay: Antitumor activity against human LOX cells xenografted in Foxn1nu mouse assessed as reduction in tumor growth at 1 to 6 mg/kg, iv; assay type: functional, organism-based
Outline: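 LOX melanoma cells (2 × 10⁶ per animal) were implanted s.c. in the flank of female NU/NU-Foxn1nu mice, which were staged at about 100 mg tumor mass. Compound was dosed i.v. in 0.9% saline on days 1, 5 and 9 after staging, with a vehicle-only i.v. control. Five mice per group. Relative tumor growth = mean tumor mass on day d / group mean on day 0.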

NCI-H460 = assay: Antitumor activity against human H460 cells xenografted in Foxn1nu mouse assessed as reduction in tumor growth at 2.5 to 10 mg/kg, po; assay type: functional, organism-based
Outline: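 Female NU/NU-Foxn1nu mice were injected s.c. in the flank with 1 × 10⁶ H460 cells per animal and staged (randomized) when tumors reached about 100 mg. Compound was given by oral gavage in Klucel on days 0 and 7 after staging. Controls received vehicle only, i.v. Nine animals per group; tumor mass was followed over days.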

- IC50 (COLO 205; Homo sapiens, COLO 205, 24 h): 84 nM
SMILES: Fc1cc(F)c(-c2c(Cl)nc(-c3cnccn3)nc2NCC(F)(F)F)c(F)c1

SMILES: CNCCCOc1cc(F)c(-c2c(Cl)nc(-c3cnccn3)nc2N[C@@H](C)C(F)(F)F)c(F)c1 [listing 1 of 3 here]
- IC50 (COLO 205; Homo sapiens, COLO 205, 24 h): 8.9 nM

- IC50 (COLO 205; Homo sapiens, COLO 205, 24 h): 250 nM
SMILES: Fc1cc(F)c(-c2c(Cl)nc(-c3ccc4ccccc4n3)nc2NCC(F)(F)F)c(F)c1

- IC50 (COLO 205; Homo sapiens, COLO 205, 24 h): 19 nM
SMILES: C[C@H](Nc1nc(-n2cccn2)nc(Cl)c1-c1c(F)cc(F)cc1F)C(F)(F)F

- IC50 (COLO 205; Homo sapiens, COLO 205, 24 h): 232 nM
SMILES: Fc1cc(F)c(-c2c(Cl)nc(-c3ccco3)nc2NCC(F)(F)F)c(F)c1

- IC50 (COLO 205; Homo sapiens, COLO 205, 24 h): 682 nM
SMILES: CN(C)CCCOc1cc(F)c(-c2c(Cl)nc(-n3ccnc3)nc2NCC(F)(F)F)c(F)c1

- Activity [1]: Active
SMILES: CNCCCOc1cc(F)c(-c2c(Cl)nc(-c3ccccn3)nc2N[C@@H](C)C(F)(F)F)c(F)c1 [listing 1 of 3 here]

- IC50 (COLO 205; Homo sapiens, COLO 205, 24 h): 3.3 nM
SMILES: CC(=O)O[C@H]1C(=O)[C@@]2(C)[C@H]([C@H](OC(=O)c3ccccc3)[C@]3(O)C[C@H](OC(=O)[C@H](O)[C@@H](NC(=O)c4ccccc4)c4ccccc4)C(C)=C1C3(C)C)[C@]1(OC(C)=O)CO[C@@H]1C[C@@H]2O [PACLITAXEL]
- IC50 [2]: 2010 nM

- IC50 (COLO 205; Homo sapiens, COLO 205, 24 h): 49 nM
SMILES: CN(C)CCCOc1cc(F)c(-c2c(Cl)nc(-c3ncccn3)nc2NCC(F)(F)F)c(F)c1

- IC50 (COLO 205; Homo sapiens, COLO 205, 24 h): 29 nM
SMILES: C[C@H](Nc1nc(-c2ccccn2)nc(Cl)c1-c1c(F)cc(F)cc1F)C(F)(F)F

- IC50 (COLO 205; Homo sapiens, COLO 205, 24 h): > 5000 nM
SMILES: Fc1cc(F)c(-c2c(Cl)nc(-c3ccncc3)nc2NCC(F)(F)F)c(F)c1

SMILES: CNCCCOc1cc(F)c(-c2c(Cl)nc(-c3cnccn3)nc2N[C@@H](C)C(F)(F)F)c(F)c1 [listing 2 of 3 here]
- Ratio IC50 (KB [3]): 3.4
- Vd [4]: 14 L/kg
- IC50 (KB [5]): 7 nM
- Ratio IC50 [6]: 58
- half-life at 1 µM [7]: > 1 h
- half-life at 1 µM [8]: > 1 h
- half-life at 1 µM [9]: > 1 h
- clearance [10]: 21 mL/min/kg
- half-life at 1 µM [11]: > 1 h
- solubility thermodynamic [12]: 540 µg/mL (≈ 1070 µM)
- IC50 (COLO 205; colo 205): 6.9 nM
- IC50 [2]: 405 nM
- half-life [13]: 8.6 h
- half-life at 1 µM [14]: > 1 h
- IC50 [15]: 24 nM
- half-life at 1 µM [16]: > 1 h
- bioavailability [17]: 100%

- IC50 (KB [5]): 2.2 nM
- IC50 (COLO 205; Homo sapiens, COLO 205, 24 h): 2.6 nM
SMILES: CC[C@]1(O)C[C@H]2CN(CCc3c([nH]c4ccccc34)[C@@](C(=O)OC)(c3cc4c(cc3OC)N(C=O)[C@H]3[C@@](O)(C(=O)OC)[C@H](OC(C)=O)[C@]5(CC)C=CCN6CC[C@]43[C@@H]65)C2)C1 [VINCRISTINE]
- Ratio IC50 [6]: 925
- IC50 [2]: 2040 nM
- IC50 [15]: 58 nM

- IC50 (COLO 205; Homo sapiens, COLO 205, 24 h): 4680 nM
SMILES: Fc1cc(F)c(-c2c(Cl)nc(-c3nccc4ccccc34)nc2NCC(F)(F)F)c(F)c1

- IC50 (COLO 205; Homo sapiens, COLO 205, 24 h): 119 nM
SMILES: Fc1cc(F)c(-c2c(Cl)nc(-c3cc4ccccc4cn3)nc2NCC(F)(F)F)c(F)c1

- IC50 (COLO 205; Homo sapiens, COLO 205, 24 h): 51 nM
SMILES: C[C@H](Nc1nc(-c2cnccn2)nc(Cl)c1-c1c(F)cc(F)cc1F)C(F)(F)F

- IC50 (COLO 205; Homo sapiens, COLO 205, 24 h): 32 nM
SMILES: CN(C)CCCCOc1cc(F)c(-c2c(Cl)nc(-c3cnccn3)nc2NCC(F)(F)F)c(F)c1

- IC50 (COLO 205; Homo sapiens, COLO 205, 24 h): 18 nM
SMILES: CN(C)CCCOc1cc(F)c(-c2c(Cl)nc(-c3cnccn3)nc2NCC(F)(F)F)c(F)c1 [listing 1 of 2 here]

- IC50 (COLO 205; Homo sapiens, COLO 205, 24 h): 3030 nM
SMILES: Fc1cc(F)c(-c2c(Cl)nc(-n3ccnc3)nc2NCC(F)(F)F)c(F)c1

- IC50 (COLO 205; Homo sapiens, COLO 205, 24 h): 5.2 nM
SMILES: CNCCCOc1cc(F)c(-c2c(Cl)nc(-c3ccccn3)nc2N[C@@H](C)C(F)(F)F)c(F)c1 [listing 2 of 3 here]

- IC50 (COLO 205; Homo sapiens, COLO 205, 24 h): 3460 nM
SMILES: Fc1cc(F)c(-c2c(Cl)nc(-c3cccs3)nc2NCC(F)(F)F)c(F)c1

- IC50 (COLO 205; Homo sapiens, COLO 205, 24 h): 3930 nM
SMILES: Fc1cc(F)c(-c2c(Cl)nc(-c3cccnc3)nc2NCC(F)(F)F)c(F)c1

- IC50 (COLO 205; Homo sapiens, COLO 205, 24 h): 39 nM
SMILES: Fc1cc(F)c(-c2c(Cl)nc(-c3ccccn3)nc2NCC(F)(F)F)c(F)c1

- IC50 (KB [5]): 2.4 nM
SMILES: CNCCCOc1cc(F)c(-c2c(Cl)nc(-n3cccn3)nc2N[C@@H](C)C(F)(F)F)c(F)c1 [listing 1 of 3 here]
- Ratio IC50 (KB [3]): 13
- Ratio IC50 [6]: 237
- IC50 [2]: 569 nM
- IC50 [15]: 32 nM

SMILES: CNCCCOc1cc(F)c(-c2c(Cl)nc(-c3cnccn3)nc2N[C@@H](C)C(F)(F)F)c(F)c1 [listing 3 of 3 here]
- Activity (LOX): Active
- Activity [1]: Active
- Activity (NCI-H460): Active

- IC50 (COLO 205; Homo sapiens, COLO 205, 24 h): 77 nM
SMILES: Cn1ccnc1-c1nc(Cl)c(-c2c(F)cc(F)cc2F)c(NCC(F)(F)F)n1

- IC50 (COLO 205; Homo sapiens, COLO 205, 24 h): 265 nM
SMILES: Fc1cc(F)c(-c2c(Cl)nc(-c3ncccn3)nc2NCC(F)(F)F)c(F)c1

- Activity [1]: Active
SMILES: CNCCCOc1cc(F)c(-c2c(Cl)nc(-n3cccn3)nc2N[C@@H](C)C(F)(F)F)c(F)c1 [listing 2 of 3 here]

- IC50 (COLO 205; Homo sapiens, COLO 205, 24 h): 53 nM
SMILES: Fc1cc(F)c(-c2c(Cl)nc(-n3cccn3)nc2NCC(F)(F)F)c(F)c1

- IC50 (COLO 205; Homo sapiens, COLO 205, 24 h): 2.4 nM
SMILES: CNCCCOc1cc(F)c(-c2c(Cl)nc(-n3cccn3)nc2N[C@@H](C)C(F)(F)F)c(F)c1 [listing 3 of 3 here]

- IC50 (KB [5]): 20 nM
- IC50 (COLO 205; colo 205): 22 nM
SMILES: CN(C)CCCOc1cc(F)c(-c2c(Cl)nc(-c3cnccn3)nc2NCC(F)(F)F)c(F)c1 [listing 2 of 2 here]
- Ratio IC50 (KB [3]): 1.2
- Ratio IC50 [6]: 5
- IC50 [2]: 99 nM
- IC50 [15]: 24 nM

- IC50 (COLO 205; Homo sapiens, COLO 205, 24 h): 128 nM
SMILES: CN(C)CCOc1cc(F)c(-c2c(Cl)nc(-c3cnccn3)nc2NCC(F)(F)F)c(F)c1

- IC50 (KB [5]): 6.2 nM
SMILES: CNCCCOc1cc(F)c(-c2c(Cl)nc(-c3ccccn3)nc2N[C@@H](C)C(F)(F)F)c(F)c1 [listing 3 of 3 here]
- Ratio IC50 [6]: 68
- IC50 [2]: 423 nM
- IC50 [15]: 21 nM
